Data on 25 compounds can be found in PubChem BioAssay AID871 (The Scripps Research Institute Molecular Screening Center, 2007).

In all, about 190,000 compounds went through this assay and about 1,800 (0.95%) were called active.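 How the source made its calls: active means activation above the screen-wide mean of compound activation plus 3 SD (cut at about 130% in these data); inactive means the rest.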 The entries come from a sample that favours actives as a whole.

The nature of the test: IL-6 driven STAT3 reporter potentiators, primary screen, U3A cells, luciferase, luminescence, MLSCN library (AID 871).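 Further: 0% = background luminescence of wells with medium and substrate only.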 To be noted: IL-6 STAT3-luciferase reporter, at 5.6 µM, stronger effect = higher value, 100% = signal with IL-6 EC80 alone. In outline:
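Test system: human U3A cells carrying STAT3-luciferase construct; control set: IL-6-only wells as 100% reference; timing: compound pre-incubation 1 h before IL-6, then 6 h stimulation at 37 °C; also added: IL-6 stimulus at 33 ng/mL final; evaluation: % activation versus median of IL-6-stimulated wells; detection: reporter luminescence signal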
Background: A reporter such as luciferase makes a cellular process visible.
Regarding `COc1cc(NC(=O)COc2ccccc2Cl)ccc1NC(=O)C(C)C`, the activation (% of control) is 84.8% (inactive).

Regarding `Cc1ccc2c(Cl)c(C(=O)Nc3nn[nH]n3)sc2c1`, the activation (% of control) was 96% (inactive).

On to `CCOc1ccc(-n2c(SCC(=O)NC3CCS(=O)(=O)C3)nnc2-c2cccnc2)cc1` (stereo not given), for which the activation (% of control) is 99.7% (inactive).

Take `COc1cccc2sc(NNC(=O)c3nc4ccccc4s3)nc12`: the activation (% of control) is 120% (inactive).

With `Cc1ccnc(NC(=O)Cn2ccc([N+](=O)[O-])n2)c1`, the activation (% of control) is 96.1% (inactive).

As to `CSc1nc2sc3c(c2c(=O)[nH]1)CCc1ccccc1-3`, the activation (% of control) was 136% (active).

On to `O=C(Nc1ccncc1)c1cc(-c2ccccn2)nc2ccc(Br)cc12`, for which the activation (% of control) is 111% (inactive).

On to `COC(=O)c1[nH]c2ccccc2c1NC(=O)CN1CCCc2ccccc21`, for which the activation (% of control) was 154% (active).

As to `CCCCCCC(=O)Nc1nc(C)c(-c2csc(Nc3cccc(OC)c3)n2)s1`, the activation (% of control) was 99.6% (inactive).

Take `C/C(=N/NC(=O)c1ccc(NC(=O)c2ccc(F)cc2)cc1)c1ccccc1`: the activation (% of control) is 85.3% (inactive).

On to `COCCN(C(=O)c1ccccc1F)c1c(N)n(Cc2ccccc2)c(=O)[nH]c1=O`, for which the activation (% of control) is 89.7% (inactive).

As to `O=C(c1ccc(-c2ccccc2)cc1)C1CCCN(C(=O)c2cncs2)C1` (stereo not given), the activation (% of control) was 98.2% (inactive).

On to `Oc1ccc(Br)cc1C=Nc1ccc2[nH]ncc2c1`, for which the activation (% of control) is 102% (inactive).

As for `Cc1ccc(O)c(CNc2nc3ccccc3n2C)c1`, the activation (% of control) was 102% (inactive).

Take `COC(=O)c1c(-c2cccs2)csc1NC(=O)CSc1ncnc2sc(C)c(C)c12`: the activation (% of control) is 93.1% (inactive).

As for `COc1ccccc1N1CCN(C(=O)c2cc(-c3ccc(Cl)c(Cl)c3)on2)CC1`, the activation (% of control) is 91.7% (inactive).

For the compound `Cc1ccc2c(c1)c1ncn(CCC3=CCCCC3)c(=O)c1n2C`, the activation (% of control) was 104% (inactive).

In the case of `Cc1c(CCO)c(=O)n(-c2ccccc2)n1S(=O)(=O)c1ccc(F)cc1`, the activation (% of control) is 100% (inactive).

As for `COc1ccccc1N1CCN(C(=O)c2cc3c(-c4ccc(Cl)cc4)nn(C)c3s2)CC1`, the activation (% of control) is 146% (active).

Take `COc1ccc(C2C(C(C)=O)=C(O)C(=O)N2CCc2c[nH]c3ccccc23)cc1` (stereo not given): the activation (% of control) is 108% (inactive).

As to `COc1cccc(NC(=S)C(C#N)=C2N(C)c3ccccc3N2C)c1`, the activation (% of control) was 145% (active).

Consider `CCOC(=O)N1CCN(CC(=O)Nc2cc(C)nn2-c2nc3ccccc3s2)CC1`, for which the activation (% of control) is 162% (active).

In the case of `NC(=O)CC[C@@H]1NC(=O)[C@H](CO)NC(=O)c2cc([N+](=O)[O-])cc(I)c2NCC[C@@H](C(N)=O)NC1=O`, the activation (% of control) is 95.5% (inactive).

On to `Cc1ccc2cc(C)c(N3CCC(C)CC3)nc2c1`, for which the activation (% of control) was 86.1% (inactive).

Turning to `O=[N+]([O-])c1ccccc1Nc1ccc(O)cc1`, the activation (% of control) is 104% (inactive).
